# Assay results as given in the EternaBench riboswitch data.
# Test system: MS2 coat protein
# Experiment: apparent Kd, MS2 coat protein; higher = weaker binding; RNA-MaP array; FMN 200 µM where present
# Summary of the method: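 Apparent Kd: the median of filtered binding-curve fits from single clusters. Designs were transcribed on Illumina sequencing-chip clusters by stalled E. coli RNA polymerase and titrated with SNAP-549-labelled MS2 coat protein from 0.7 or 1.5 nM, doubling to 3 µM, in 100 mM Tris-HCl pH 7.5, 80 mM KCl, 4 mM MgCl2, BSA, DTT, yeast tRNA and Tween-20. Each series ran without and then with constant ligand, and green signal was normalised to red-channel RNA signal and control-cluster median Fmax.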
# [1] = designed as: OFF switch for flavin mononucleotide, no ligand
# [2] = ligand present: flavin mononucleotide, designed as: OFF switch for flavin mononucleotide
# [3] = designed as: ON switch for flavin mononucleotide, no ligand
# [4] = ligand present: flavin mononucleotide, designed as: ON switch for flavin mononucleotide
Sequence,apparent Kd [1],apparent Kd [2],apparent Kd [3],apparent Kd [4]
CCAUGCGGAAUAGGAUAUUCAUUCAUGAGGAUAGAAGAAGGGUUACAUGAGGAUCACCCAUGUAUACACAUGAGGAUCCCUUAC,0.162 µM,0.18 µM,–,–
CCAUGGCAUGUAGGAUAUGUCUGACAAAGUCAGACAGAAGGACAUGAGGAUCACCCAUGUAAAAGAAAACCAACAUAGCCAUGG,0.00623 µM,0.00588 µM,–,–
CCAUGGCUGUAAGGAUAUGUCUGACAAAGUCAGACAGAAGGUACAUGAGGAUCACCCAUGUGAAGAAAACCACAUUUGCCAUGG,0.00668 µM,0.00841 µM,–,–
CCAUGGUGGGCAGGAUAUCGUCCAGCUUGCGGACGAGAAGGGCUCAAACAUGAGGAUCACCCAUGUGAAGAGCGGGUUGUCCAA,0.0246 µM,0.146 µM,–,–
CCAUUUCAGUAAGGAUAUAUAAACAUGACGAUACAUGAGGAUCACCCAUGUGUAGAAGGUACUAAUACAUAUAAUGCAAUGUUC,0.0166 µM,0.0157 µM,–,–
CCCAUCGCAUGAGGAUAUGGUCAGCUUUGCUGACCAGAAGGCAUGUCAUAAGACAUGAGGAUCACCCAUGUAGUUAAGAUGGGA,–,–,0.654 µM,0.0483 µM
CCCAUGUCAGGAUAUCUAAGAGAGGGCCAGCCCUCUCCUCCGGAGAAGGGACAUGAGGAUCACCCAUGUAAAAC,0.129 µM,0.0255 µM,–,–
CCCGGCGAGUCGCUACGCCGAGAGCAGGAUAUUCCGCCGUGAUCUACAUGAGGAUCACCCAUGUGGAAGAAGGGCUACACAAAA,0.0151 µM,0.158 µM,–,–
CCCGUGUGUUAAGGAUAUGGCAGGCGCGUUGAACCAGAAGGUAGCACAUGAGGAUCACCCAUGUGAAUGCUCGCGACUCGAGCG,0.0436 µM,0.0182 µM,–,–
CCCGUGUUAGGAUAUACGGCACACCUGCCAGCAGGUGUAUAGUAGAAGGAACAUGAGGAUCACCCAUGUAUAGC,0.0381 µM,0.036 µM,–,–
CCCUCACAUGAGGAUCACCCAUGUCAGGAUAUCUCACAUCGGCCUUAGGCCAAUGUCAAGAGAAGGGACGUAUC,0.0223 µM,0.0339 µM,–,–
CCCUCACAUGAGGAUCACCCAUGUCAGGAUAUUCGAACGGUGUGUUUUUGGCCAGUUGGAAGAAGGGACAUAAA,0.0297 µM,0.117 µM,–,–
CCCUCACAUGAGGAUCACCCAUGUGAGGAUAUGCAUUCCAAAGCGAGCUUUGAGAAGAGUAGAAGGCACUGGUG,0.0171 µM,0.0199 µM,–,–
CCCUCACAUGAGGAUCACCCAUGUUAGGAUAUCUACCUGGAGCUUUGAUUAGCCCAACGGAGAAGGAACGUGCA,0.019 µM,0.0187 µM,–,–
CCGAAUGUCACAGGAUAUGGUCCGGGCACGCGACCAGAAGGGUGAUCUCACAUGAGGAUCACCCAUGUGCAGGCGUAAGGCUGC,–,–,0.0284 µM,0.193 µM
CCGACAUGAGGAUAUCCAUCUGGAUCAGACUAGAUCCUGAUGGAGAAGGCACAUGAGGAUCACCCAUGUUACGG,0.373 µM,0.0891 µM,–,–
CCGACUUACUAGGAUAUCAGAGUCGAAAGACUCUGAGAAGGAGUAACAUGAGGAUCACCCAUGUGUCCUAUCGG,0.0233 µM,0.0777 µM,–,–
CCGAUAAUAGGACAGGAUAUGACUGUCGUCACAUGAGGAUCACCCAUGUCCCGGCAAUGCCACCGUUAGAAGGGUCCUAUCUCGA,–,–,0.0149 µM,0.0146 µM
CCGCAGUUAGGAUAUACAUGAGGAUCACCCAUGUGUCCAUCUGUAAUAAGACAGGAUAGUAGAAGGAACUGGCG,0.0148 µM,0.0259 µM,–,–

Sequence,apparent Kd [1],apparent Kd [2],apparent Kd [3],apparent Kd [4]
CCGCAUAUGCAGGAUAUCGUAUCGGAAACGAUACGAGAAGGGUAAACAUGAGGAUCACCCAUGUUCCUUAACGG,0.018 µM,0.0165 µM,–,–
CCGGAAACGGGUAGCUCACAUGAGGAUCACCCAUGUGAAACACAGGAUAUGGAUCCUAAUUGGAUCCAGAAGGGUGUGAGCUAC,–,–,0.058 µM,0.0203 µM
CCGGAAUUGCAGGAUAUAGGAGUCGAUAGACACCUAGAAGGGCAGACAUGAGGAUCACCCAUGUGUCCUACCGG,0.0186 µM,0.0312 µM,–,–
CCGGAGACGGGUAGCCUGACAUGAGGAUCACCCAUGUGAUCCUAGGAUAUGGAUCCUAAUUGGAUCCAGAAGGAGGUUGGCUAC,–,–,1.21 µM,0.392 µM
CCGGAUAUGCAGGAUAUCGUAUCGGAUACGAUACGAGAAGGGUAUACAUGAGGAUCACCCAUGUGCCUUACCGG,0.0193 µM,0.02 µM,–,–
CCGGCUGCUGUGAGGAUAUGCCUGUGGGUGCGUGGGUAGAAGGCACAUGAGGAUCACCCAUGUCCUGCGGCUCC,0.877 µM,0.311 µM,–,–
CCGGCUGCUGUGAGGAUAUGCCUGUGGGUGCGUGGGUAGAAGGCACAUGAGGAUCACCCAUGUCCUGCGGCUCG,0.501 µM,0.327 µM,–,–
CCGUUCUGAGGAUAUCCACCCUCAUACAUGAGGAUCACCCAUGUUCACCCUUGGGUUCCCGGAGAAGGCAGUUUUC,0.232 µM,0.467 µM,–,–
CCUAAGGAGACAGGAUAUAGCGUGGUGGCCGGGCUCCAACGGCGAGCGGCGCUAGAAGGGUCACUACAUGAGGAUCACCCAUGU,–,–,0.0102 µM,0.0109 µM
CCUAGUUGGUAAGGAUAUCCUACACUGUUCUGACCCGUGCAAGCUACAUGAGGAUCACCCAUGUGGGAGAAGGUGCGUCGACGC,0.024 µM,0.0249 µM,–,–
CCUAUGUGAGGAUAUCACUGGUCUUCUCACUGGAUGACCAGUGAGAAGGCACAUGAGGAUCACCCAUGUCGGUG,0.436 µM,0.349 µM,–,–
CCUAUUAGAAAAUAGACGAAGUGGCCAGAAGGUGAAUGCCACAUGAGGAUCACCCAUGUUUCGAUCAAGGAUAUGGUUUCUCAC,–,–,0.63 µM,0.203 µM
CCUCAGUAAGGAUAUCAGCUUAUAAAGUUGGUAAUGAGAGCUGAGAAGGUACAUGAGGAUCACCCAUGUUAGUU,0.0215 µM,0.0663 µM,–,–
CCUCAGUAAGGAUAUCAGCUUAUAAGGUUGGUAAUGAGAGCUGAGAAGGUACAUGAGGAUCACCCAUGUUAGUU,0.0271 µM,0.0957 µM,–,–
CCUCAGUAAGGAUAUCAGCUUAUAGAGUUGGUAAUGAGAGCUGAGAAGGUACAUGAGGAUCACCCAUGUUAGUU,0.0218 µM,0.0573 µM,–,–
CCUCAGUUAGGAUAUUACUAAUCACUAACCGGGCAACUGGGUAAGAAGGAACAUGAGGAUCACCCAUGUUACGU,0.0221 µM,0.0222 µM,–,–
CCUCCCAAGUAAGGAUAUCGGCCAUAGUUAACUCGAGAAGGUACAUGAGGAUCACCCAUGUCGUCCCUACAGACUCCUCCCUCC,0.00919 µM,0.00915 µM,–,–
CCUCGACGGUAGGAUAUCGUCAAACUAUUGUGAUGAGAAGGACUGACAUGAGGAUCACCCAUGUUAACGUGAUG,0.018 µM,0.0262 µM,–,–
CCUCUACAUGAGGAUCACCCAUGUGAGGAUAUGCGAGGCGCGCUCGAUGAGCACGCCGGUAGAAGGCAUGUGGU,0.0238 µM,0.0516 µM,–,–

Sequence,apparent Kd [1],apparent Kd [2],apparent Kd [3],apparent Kd [4]
CCUGAGUCAGGAUAUUGUACCGGCCUGAAGCCAAGCCGACCCAAGAAGGGACAUGAGGAUCACCCAUGUGAAAA,0.0213 µM,0.0229 µM,–,–
CCUGUCAGAGGAUAUGCAUCAGGGCUAUCCUCUAUCGCAGAACAUGAGGAUCACCCAUGUAGAAGGCUGUCAAA,0.0299 µM,0.0236 µM,–,–
CCUUGUAGCGGAGGAUAUGGGCCUCACUCAGUCAAAGAGUGAGAAACAUGAGGAUCACCCAUGUCCCAGAAGGCCGCUGCUUGG,–,–,0.0178 µM,0.0128 µM
CCUUGUAUUGAGGAUAUGCGCCGGCUCGCUGGCGCAGAAGGCGGCACAUGAGGAUCACCCAUGUCAGUUCGCGA,0.00934 µM,0.012 µM,–,–
CCUUUGCUAUAUACAUGAGGAUCACCCAUGUCCACUGACAGACAGGAUAUCCUUAGAAACUAGCAGGAGAAGGGUCAGUCAUAC,–,–,0.263 µM,0.328 µM
CGAAACUACGAGAAGGACAUGUGGUCCUUCAGUUACAUGAGGAUCACCCAUGUAGGAUAUCGUAGUUUCAGGAUCGUGAGAUCA,0.0374 µM,0.007 µM,–,–
CGAAGUCCGUAGAAGGGUGACAUGAGGAUCACCCAUGUGCGAGCCGUGGGAGUCAGCGGCUCGCCACAGGAUAUACGGAGCACG,–,–,0.0306 µM,0.026 µM
CGAAUACGCGUGAGGAUAUCGUUCGAAUAUUGCGAUGAGAAGGCACAUGAGGAUCACCCAUGUAGGUAUCCUGG,0.0732 µM,0.12 µM,–,–
CGAAUGUAGACAGGAUAUCCUGGACAUGAGGAUCACCCAUGUGCAUAAAAUGGAGAAGGGUCACGGAGGCCCUGUGGGCAGGGU,–,–,0.0444 µM,0.00921 µM
CGACAUACGAUGGACGGAAACGUACAUGAGGAUCACCCAUGUAGAAGGCGAUCCGCAACGCGGAUUGAGGAUAUAUACCACACA,0.0192 µM,0.0178 µM,–,–
CGAGUACAUGAGGAUCACCCAUGUAAUGAAUUGUCAGGAUAUGGAGAUUGAUGACAUGCGCCAGAAGGGACAUCUG,–,–,0.0497 µM,0.0408 µM
CGAGUACAUGAGGAUCACCCAUGUUAUGAAUUGUCAGGAUAUGGGUAUUGGUGACAUGCGCCAGAAGGGACGUCUG,–,–,0.232 µM,0.124 µM
CGAUAACAUAGUUAUCCGUAACGGACAUGAGGAUCACCCAUGUAGGAUAUGUUACUCAACGAGUAACAGAAGGACAUGAGUCCU,0.0118 µM,0.054 µM,–,–
CGAUAACAUAGUUAUCCGUAACGUACAUGAGGAUCACCCAUGUAGGAUAUGUUACUAAACUAGUAACAGAAGGACAUGAGUAUU,0.0549 µM,0.315 µM,–,–
CGAUAGGACAGAGGAUAUACACAUGAGGAUCACCCAUGUAAUUACAAUUCUUAAGAUUCUAACAUGUAGAAGGCUGUCCUAUCG,0.0402 µM,0.0193 µM,–,–
CGAUAGGACAGAGGAUAUACACAUGAGGAUCACCCAUGUGAUUACAACUCUUAAGAUUCAAACAUGUAGAAGGCUGUCCUAUCG,0.0119 µM,0.0304 µM,–,–
CGAUAGGACAGAGGAUAUACACAUGAGGAUCACCCAUGUGAUUUCGGCGCGAAAGCGCCAAACAUGUAGAAGGCUGUCCUAUCG,0.0113 µM,0.00489 µM,–,–
CGAUAUAUGAAGGGCGAACGCGCACAUGAGGAUCACCCAUGUAGAAGGCGAUCCGCAACGCGGAUCGAGGAUAUAUAGUAUACA,0.037 µM,0.0338 µM,–,–
